# Calls of active or inactive are those of the source. No cut-off for these calls is given here.
# Assays:
# Acinetobacter baumannii [1] = assay: Antibacterial activity against Acinetobacter baumannii ATCC 19606 by Etest method in presence of 4 ug/ml NAB7070; assay type: functional
# Klebsiella pneumoniae [2] = assay: Antibacterial activity against Klebsiella pneumoniae ATCC 13883 by Etest method in presence of NAB7061; assay type: functional
# Outline: (§1)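 MICs of the antibiotic taken from E-strips on Mueller-Hinton agar, run both with and without peptide. […] Inoculum was prepared per the strip manufacturer, matching CLSI M2-A9.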
# Pseudomonas aeruginosa [3] = assay: Antibacterial activity against Pseudomonas aeruginosa ATCC 27853by Etest method in presence of 2 ug/ml NAB739; assay type: functional
# Escherichia coli [4] = assay: Antibacterial activity against Escherichia coli IH3080 by Etest method in presence of 2 ug/ml NAB7062; assay type: functional
# Enterobacter cloacae [5] = assay: Antibacterial activity against Enterobacter cloacae ATCC 23355 […] by Etest method in presence of 4 ug/ml NAB7064; assay type: functional
# Proteus mirabilis = assay: Antibacterial activity against Proteus mirabilis ATCC 29906 by Etest method in presence of 4 ug/ml NAB7073; assay type: functional
# Pseudomonas aeruginosa [6] = assay: Antibacterial activity against Pseudomonas aeruginosa ATCC 27853 by Etest method in presence of 4 ug/ml NAB7075; assay type: functional
# Enterobacter cloacae [7] = assay: Antibacterial activity against Enterobacter cloacae ATCC 23355 […] by Etest method in presence of 2 ug/ml NAB7062; assay type: functional
# Klebsiella pneumoniae [8] = assay: Antibacterial activity against Klebsiella pneumoniae ATCC 13883 by Etest method; assay type: functional; outline: as §1
# Enterobacter cloacae [9] = assay: Antibacterial activity against Enterobacter cloacae CCUG52947 by Etest method in presence of 4 ug/ml NAB7067; assay type: functional
# Escherichia coli [10] = assay: Antibacterial activity against Escherichia coli ATCC […] by Etest method in presence of 1 ug/ml NAB7061; assay type: functional
# Serratia marcescens = assay: Antibacterial activity against Serratia marcescens ATCC 8100 by Etest method in presence of 4 ug/ml NAB7072; assay type: functional
# Klebsiella pneumoniae [11] = assay: Antibacterial activity against Klebsiella pneumoniae ATCC 13883 by Etest method in presence of 2 ug/ml NAB7061; assay type: functional; outline: as §1
# Acinetobacter baumannii [12] = assay: (§2) Antibacterial activity against Acinetobacter baumannii ATCC 19606 by Etest method in presence of […] NAB739; assay type: functional
# Enterobacter cloacae [13] = assay: Antibacterial activity against Enterobacter cloacae by Etest method in presence of 4 ug/ml NAB7068; assay type: functional
# Escherichia coli [14] = assay: Antibacterial activity against Escherichia coli ATCC 25992 by Etest method; assay type: functional
# Outline: (§3)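 E-strip MIC on Mueller-Hinton agar without added peptide; inoculum per manufacturer, matching CLSI M2-A9.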
# Escherichia coli [15] = assay: Antibacterial activity against Escherichia coli IH3080 by Etest method in presence of 4 ug/ml NAB7064; assay type: functional
# Klebsiella oxytoca [16] = assay: Antibacterial activity against Klebsiella oxytoca ATCC 13182 by Etest method in presence of 4 ug/ml NAB7065; assay type: functional
# Enterobacter cloacae [17] = assay: Antibacterial activity against Enterobacter cloacae ATCC 23355 by Etest method; assay type: functional; outline: as §3
# Pseudomonas aeruginosa [18] = assay: Antibacterial activity against Pseudomonas aeruginosa ATCC 27853by Etest method in presence of 0.5 ug/ml NAB739; assay type: functional; outline: as §1
# Acinetobacter baumannii [19] = assay: Antibacterial activity against Acinetobacter baumannii F264 by Etest method in presence of 0.5 ug/ml NAB739; assay type: functional
# Escherichia coli [20] = assay: Antibacterial activity against Escherichia coli IH3080 by Etest method in presence of 1 ug/ml NAB7061; assay type: functional
# Acinetobacter baumannii [21] = assay: Antibacterial activity against Acinetobacter baumannii ATCC 19606 by Etest method in presence of 1 ug/ml NAB739; assay type: functional
# Acinetobacter baumannii [22] = assay: Antibacterial activity against Acinetobacter baumannii ATCC 19606 by Etest method in presence of 0.5 ug/ml NAB739; assay type: functional
# Klebsiella oxytoca [23] = assay: Antibacterial activity against Klebsiella oxytoca CCUG51683 by Etest method in presence of 4 ug/ml NAB7066; assay type: functional
# Escherichia coli [24] = assay: Antibacterial activity against Escherichia coli ATCC […] by Etest method in presence of 4 ug/ml NAB7064; assay type: functional
# Pseudomonas aeruginosa [25] = assay: (§4) Antibacterial activity against Pseudomonas aeruginosa ATCC 27853by Etest method in presence of […] NAB739; assay type: functional
# Enterobacter cloacae [26] = assay: Antibacterial activity against Enterobacter cloacae ATCC 23355 […] by Etest method in presence of NAB7061; assay type: functional
# Klebsiella pneumoniae [27] = assay: Antibacterial activity against Klebsiella pneumoniae ATCC 13883 by Etest method in presence of 4 ug/ml NAB7061; assay type: functional; outline: as §1
# Pseudomonas aeruginosa [28] = assay: Antibacterial activity against Pseudomonas aeruginosa ATCC 27853by Etest method in presence of 1 ug/ml NAB739; assay type: functional; outline: as §1
# Escherichia coli [29] = assay: Antibacterial activity against Escherichia coli IH3080 by Etest method in presence of NAB7061; assay type: functional
# Pseudomonas aeruginosa [30] = assay: Antibacterial activity against Pseudomonas aeruginosa ATCC 27853by Etest method; assay type: functional; outline: as §1
# Proteus vulgaris = assay: Antibacterial activity against Proteus vulgaris ATCC 13315 by Etest method in presence of 4 ug/ml NAB7074; assay type: functional
# Klebsiella pneumoniae [31] = assay: Antibacterial activity against Klebsiella pneumoniae CCUG45421 by Etest method in presence of 4 ug/ml NAB7063; assay type: functional
# Acinetobacter baumannii [32] = assay: Antibacterial activity against Acinetobacter baumannii ATCC 19606 by Etest method; assay type: functional
# Klebsiella pneumoniae [33] = assay: Antibacterial activity against Klebsiella pneumoniae by Etest method in presence of 4 ug/ml NAB7064; assay type: functional
# Acinetobacter baumannii [34] = assay: Antibacterial activity against Acinetobacter baumannii F264 by Etest method in presence of 1 ug/ml NAB739; assay type: functional
# Citrobacter freundii = assay: Antibacterial activity against Citrobacter freundii ATCC 8090 by Etest method in presence of 4 ug/ml NAB7069; assay type: functional
# Escherichia coli [35] = assay: Antibacterial activity against Escherichia coli NCTC13353 by Etest method in presence of 4 ug/ml NAB7062; assay type: functional
# Pseudomonas aeruginosa [36] = assay: as §4; assay type: functional; remark: listed apart in the source
# Enterobacter cloacae [37] = assay: Antibacterial activity against Enterobacter cloacae ATCC 23355 […] by Etest method in presence of 1 ug/ml NAB7061; assay type: functional
# Acinetobacter baumannii [38] = assay: (§5) Antibacterial activity against Acinetobacter baumannii F264 by Etest method in presence of […] NAB739; assay type: functional
# Acinetobacter baumannii [39] = assay: Antibacterial activity against Acinetobacter baumannii by Etest method in presence of 4 ug/ml NAB7071; assay type: functional
# Klebsiella pneumoniae [40] = assay: Antibacterial activity against Klebsiella pneumoniae ATCC 13883 by Etest method in presence of 1 ug/ml NAB7061; assay type: functional; outline: as §1
# Escherichia coli [41] = assay: Antibacterial activity against Escherichia coli IH3080 by Etest method; assay type: functional; outline: as §3
# Acinetobacter baumannii [42] = assay: Antibacterial activity against Acinetobacter baumannii F264 by Etest method; assay type: functional; outline: as §3
# Escherichia coli [43] = assay: Antibacterial activity against Escherichia coli by Etest method in presence of 4 ug/ml NAB7061; assay type: functional
# Acinetobacter baumannii [44] = assay: as §2; assay type: functional; remark: listed apart in the source
# Acinetobacter baumannii [45] = assay: as §5; assay type: functional; remark: listed apart in the source
# Escherichia coli [46] = assay: Antibacterial activity against Escherichia coli ATCC […] by Etest method in presence of 2 ug/ml NAB7062; assay type: functional
# Escherichia coli [47] = assay: Antibacterial activity against Escherichia coli IH3080 assessed as reduction in bacterial count at 2 ug/ml using fresh compound stock solution; assay type: functional, organism-based
compound,measurement,setting,value
CC[C@H]1OC(=O)[C@H](C)[C@@H](O[C@H]2C[C@@](C)(OC)[C@@H](O)[C@H](C)O2)[C@H](C)[C@@H](O[C@@H]2O[C@H](C)C[C@H](N(C)C)[C@H]2O)[C@](C)(OC)C[C@@H](C)C(=O)[C@H](C)[C@@H](O)[C@]1(C)O [CLARITHROMYCIN],MIC,Acinetobacter baumannii [1],0.5 µg/mL
same,MIC,Klebsiella pneumoniae [2],≤ 0.141 µg/mL
same,MIC,Pseudomonas aeruginosa [3],3 µg/mL
same,MIC,Escherichia coli [4],0.25 µg/mL
same,MIC,Enterobacter cloacae [5],0.25 µg/mL
same,MIC,Proteus mirabilis,24 µg/mL
same,MIC,Pseudomonas aeruginosa [6],32 µg/mL
same,MIC,Enterobacter cloacae [7],1.5 µg/mL
same,MIC,Klebsiella pneumoniae [8],12 µg/mL
same,MIC,Enterobacter cloacae [9],0.38 µg/mL
same,MIC,Escherichia coli [10],0.5 µg/mL
same,MIC,Serratia marcescens,96 µg/mL
same,MIC,Klebsiella pneumoniae [11],1 µg/mL
same,MIC,Acinetobacter baumannii [12],1 µg/mL
same,MIC,Enterobacter cloacae [13],0.047 µg/mL
same,MIC,Escherichia coli [14],16 µg/mL
same,MIC,Escherichia coli [15],0.047 µg/mL
same,MIC,Klebsiella oxytoca [16],0.25 µg/mL
same,MIC,Enterobacter cloacae [17],64 µg/mL
same,MIC,Pseudomonas aeruginosa [18],16 µg/mL
same,MIC,Acinetobacter baumannii [19],0.5 µg/mL
same,MIC,Escherichia coli [20],0.5 µg/mL
same,MIC,Acinetobacter baumannii [21],0.094 µg/mL
same,MIC,Acinetobacter baumannii [22],0.5 µg/mL
same,MIC,Klebsiella oxytoca [23],0.19 µg/mL
same,MIC,Escherichia coli [24],0.094 µg/mL
same,MIC,Pseudomonas aeruginosa [25],32 µg/mL
same,MIC,Enterobacter cloacae [26],0.273 µg/mL
same,MIC,Klebsiella pneumoniae [27],0.19 µg/mL
same,MIC,Pseudomonas aeruginosa [28],12 µg/mL
same,MIC,Escherichia coli [29],0.105 µg/mL
same,MIC,Pseudomonas aeruginosa [30],48 µg/mL
same,MIC,Proteus vulgaris,24 µg/mL
same,MIC,Klebsiella pneumoniae [31],24 µg/mL
same,MIC,Acinetobacter baumannii [32],8 µg/mL
same,MIC,Klebsiella pneumoniae [33],0.25 µg/mL
same,MIC,Acinetobacter baumannii [34],0.125 µg/mL
same,MIC,Citrobacter freundii,0.125 µg/mL
same,MIC,Escherichia coli [35],1 µg/mL
same,MIC,Pseudomonas aeruginosa [36],32 µg/mL
same,MIC,Enterobacter cloacae [37],32 µg/mL
same,MIC,Acinetobacter baumannii [38],1.5 µg/mL
same,MIC,Acinetobacter baumannii [39],0.25 µg/mL
same,MIC,Klebsiella pneumoniae [40],2 µg/mL
same,MIC,Escherichia coli [41],12 µg/mL
same,MIC,Acinetobacter baumannii [42],6 µg/mL
same,MIC,Escherichia coli [43],0.032 µg/mL
same,MIC,Acinetobacter baumannii [44],1.5 µg/mL
same,MIC,Acinetobacter baumannii [45],2 µg/mL
same,MIC,Escherichia coli [46],0.19 µg/mL
CCCCCCCC(=O)N[C@H](C(=O)N[C@H](CO)C(=O)N[C@H]1CCNC(=O)[C@H]([C@@H](C)O)NC(=O)[C@H](CCN)NC(=O)[C@H](CCN)NC(=O)[C@H](CC(C)C)NC(=O)[C@H](Cc2ccccc2)NC(=O)[C@H](CCN)NC1=O)[C@@H](C)O,Activity,Escherichia coli [47],Active
